Screening data (PubChem)
HCT116 bCat-KO: primary screen for growth suppressors in beta-catenin knockout HCT116 cells (colon tumor, human) | HCT116 beta-catenin knockout viability, CellTiter-Glo, 60 h; hits give low values | 1.5% of 140,000 active | viability, % at 10 µM | AID 818, 2007;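 active means viability at or under a set limit, the compound median less 4 SD, cut at about 6% in these data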;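 further: 0% = Hyamine 1622 control at 20 µM and 100% = untreated cell control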
Fibroblast inh: antiproliferative effect on LL 47 fibroblasts – human, LL 47 cells, CellTiter-Glo luminescence, primary screen | 1.1% of 85,000 active | viability, % at 10 µM | LL 47 human lung fibroblast viability, ATP luminescence; hits give low values;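 active means viability at or below 50% in the single dose screen; inactive means viability above 50%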;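 further: compound exposure lasted 72 h before the ATP readout; 100% = median luminescence of untreated cell-only wells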
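Test system: LL 47 human lung fibroblasts; Quantity: 1,150 cells/well; Buffer or medium: IMEM plus 15% FBS; Dosing: tenfold compound dosing solution, DMSO at 0.1%; Timing: overnight cell rest, 72 h compound treatment at 37 °C; Detection: ATP-based CellTiter-Glo luminescent readout; Read-out basis: viability percentage against median untreated-cell control; Controls: cell-only wells, no compound.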
HUVEC inhibit: inhibitors of HUVEC proliferation, primary screen, cell-based, 384-well; CellTiter-Glo luminescence, 72 h; hits give low values; viability, % at 10 µM (by protocol); 1.1% of 86,000 active; AID 648, 2007;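 active means viability at or below 30%; inactive means viability above 30%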;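 further: 100% = median luminescence of DMSO-only cell control wells on each plate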
PTEN del growth: growth suppression of PTEN-null HCT116, primary screen, cell-based, CellTiter-Glo | HCT116 PTEN-null viability, 60 h; hits give low values | viability, % at 10 µM | 1.2% of 140,000 active | AID 827, 2007;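 active means viability at or below a set limit, 4 SD under the median of all tested compounds, cut at about 3.7% in these data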;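 further: PTEN knockout HCT116 line with beta catenin targeted HCT116 as companion control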
H69AR inhibit: proliferation blockers of H69AR lung cancer cells, primary screen, cell-based, human, 86K library. H69AR lung tumor viability, ATP luminescence, 72 h; hits give low values. viability, % at 10 µM. 6% of 85,000 active. AID 598, 2007;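 active means viability at or below 40%; inactive means viability above 40%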;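 further: multidrug resistant small cell line overexpressing MRP-1 efflux transporter; 100% = mean luminescence of untreated control wells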
Numbers without * were called inactive; · = no result given. Only a selection was taken, and hits are over-represented in it overall.

SMILES | HCT116 bCat-KO | Fibroblast inh | HUVEC inhibit | PTEN del growth | H69AR inhibit
Clc1ccc(OCc2nc(-c3ccccn3)n[nH]2)cc1 | 52 | 82 | 58 | 38 | 2.2*
CC(OC(=O)C1CCN(S(=O)(=O)c2ccc(Cl)cc2)CC1)C(=O)N1CCc2ccccc21 (stereo unspecified) | 95 | 108 | 103 | 102 | 89
COc1ccc2nc(Nc3nc(CSc4nnnn4-c4ccccc4)cc(=O)[nH]3)nc(C)c2c1 | 1.8* | 95 | 3.0* | 2.0* | 1.7*
COCCCn1c2nc3ccccc3nc2c2c(=O)n(Cc3ccccc3Cl)cnc21 | · | 69 | 27* | · | 3.2*
CCOc1ccc2[nH]c(=O)c(CN(Cc3ccco3)C(=O)c3cccc(F)c3)cc2c1 | 105 | 89 | 86 | 94 | 78
CCCC(=O)Nc1nc2ccc(S(=O)(=O)N3CCCCC3)cc2s1 | 33 | 48* | 54 | 32 | 20*
Cc1cc(C)c(S(=O)(=O)n2ccc3ccccc32)c(C)c1 | 75 | 98 | 89 | 75 | 7.8*
CCc1nc(SCC(=O)NCc2ccco2)c2c3c(sc2n1)CCCC3 | 86 | 106 | 55 | 78 | 57
COc1ccc(OC)c(/C(O)=C/C(=O)C(=O)Nc2cc(C)cc(C)c2)c1 | 82 | 92 | 113 | 86 | 17*
c1ccc(-c2nc(NCCCN3CCOCC3)c3ccccc3n2)cc1 | 67 | 99 | 83 | 64 | 26*
COc1ccc2[nH]c(=O)c(CN(CC3CCCO3)C(=O)Nc3ccccc3OC)cc2c1 (stereo unspecified) | 60 | 87 | 64 | 65 | 20*
CCN(/N=C/c1cccs1)c1cc(=O)n(C)c(=O)[nH]1 | 85 | 103 | 35 | 92 | 96
NC1=NC(=Nc2cccc(Cl)c2)c2ccccc21 | 65 | · | · | 67 | ·
O=S1(=O)C[C@H]2NC(=S)N(c3ccccc3)[C@H]2C1 | 87 | · | · | 80 | ·
N/C(Cc1ccc(Cl)cc1)=N\OC(=O)c1ccc2ccccc2c1 | 55 | 83 | 5.6* | 57 | 3.2*
COC(=O)c1ccccc1NC(=O)c1ccc(-c2ccccc2F)o1 | 86 | 68 | 36 | 76 | 13*
Cc1ccc(O)c(-c2cc(C(F)(F)C(F)F)[nH]n2)c1 | 96 | 93 | 79 | 94 | 42
Cc1ccc(-c2cc(-c3ccc(F)cc3)nc(N)c2C#N)o1 | 49 | 93 | 68 | 53 | 14*
Cc1ccc(NC(=S)NC(NC(=O)c2ccco2)C(Cl)(Cl)Cl)cc1 (stereo unspecified) | 62 | 96 | 84 | 58 | 22*
Cc1ccccc1NC1=C(Cl)C(=O)OC1OC(=O)c1ccco1 (stereo unspecified) | 72 | 101 | 76 | 74 | 9.9*
COc1cc(CNC2CCCC2)cc(Cl)c1OCc1ccccc1Cl | 1.2* | · | · | 1.6* | ·
COc1ccc(-c2c(C#N)c(SCC(=O)c3cc4ccccc4oc3=O)nc(C)c2C(=O)Nc2ccccc2)cc1 | 3.2* | · | · | 4 | ·
CCn1c(C)nc([N+](=O)[O-])c1Sc1ccc(F)cc1 | 76 | · | · | 71 | ·
Cc1nc(SCC(=O)c2cc3ccccc3oc2=O)c(C#N)c(-c2ccccc2)c1C(=O)Nc1ccccc1 | 1.4* | · | · | 1.7* | ·
Cc1cc(NCC2CCCO2)n2c(nc3ccccc32)c1C#N (stereo unspecified) | 106 | 102 | 88 | 90 | 65
SMILES | HCT116 bCat-KO | Fibroblast inh | HUVEC inhibit | PTEN del growth | H69AR inhibit
CC(C)N1C(=O)/C(=C/c2nc3ccccc3c(=O)n2-c2ccccc2)c2ccccc21 | 2.5* | · | · | 2.1* | ·
CCn1cc(CNC(=O)c2c(-c3c(Cl)cccc3Cl)noc2C)c(C)n1 | 101 | · | · | 94 | ·
CC(=O)C1C(c2ccc(Br)cc2)C2C(C)=NN=C2CC1(C)O (stereo unspecified) | 88 | · | · | 94 | ·
CCc1ccc(N/C(SCc2ccccc2C)=C(/C#N)C(=O)NCc2ccco2)cc1 | 71 | · | · | 75 | ·
COc1ccc(C(CCNC(C)c2ccccc2)c2ccc(F)cc2)cc1 (stereo unspecified) | 1.4* | · | · | 1.4* | ·
Cc1ccccc1Nc1nc(-c2sc(NC(=O)c3ccc([N+](=O)[O-])cc3)nc2C)cs1 | 97 | · | · | 93 | ·
C=CCn1c(SCC(=O)NCc2ccc3c(c2)OCO3)nc2scc(-c3ccccc3)c2c1=O | 78 | 102 | 83 | 79 | 66
O=C(COC(=O)C1Cc2ccccc2CN1C(=O)c1ccccc1)Nc1ccc(SC(F)F)cc1 (stereo unspecified) | 84 | · | · | 88 | ·
